Results reported in ChEMBL document CHEMBL4673214, “Synthesis and antibacterial bioactivities of cationic deacetyl linezolid amphiphiles” (Eur J Med Chem, 2018).
Values after ≈ are worked out from the molar mass of the structure shown. Active and inactive are the calls of the source. The rule behind the calls is not given here.

Columns and labels:
Staphylococcus aureus [1] = experiment: Antibacterial activity against methicillin-resistant Staphylococcus aureus clinical isolate 10 assessed as reduction in bacterial growth incubated for 16 to 20 hrs by CLSI-based broth microdilution method; format: functional; details: time 16-20 hrs
Method in brief: (§1)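 Clinical isolates tested by broth microdilution in cation-adjusted Mueller-Hinton broth. Cultures grown 4-6 h (~10^8 CFU/mL) were diluted to ~10^6 CFU/mL and mixed 1:1 with compound serial dilutions made from 256 down to 0.5 µg/mL (pre-mixing). Plates held at 37 °C for 16-20 h, then read for growth. Each concentration run in duplicate, whole experiment at least twice.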

Staphylococcus aureus [2] = experiment: Antibacterial activity against methicillin-resistant Staphylococcus aureus clinical isolate 3 assessed as reduction in bacterial growth incubated for 16 to 20 hrs by CLSI-based broth microdilution method; format: functional; details: time 16-20 hrs; method in brief: as §1
Enterobacteriaceae [3] = experiment: Antibacterial activity against NDM1 producing carbapenem-resistant Enterobacteriaceae clinical isolate 10 assessed as reduction in bacterial growth incubated for 16 to 20 hrs by CLSI-based broth microdilution method; format: functional; details: time 16-20 hrs; method in brief: as §1
Klebsiella pneumoniae [4] = experiment: Antibacterial activity against carbapenem-resistant Klebsiella pneumoniae clinical isolate 10 assessed as reduction in bacterial growth incubated for 16 to 20 hrs by CLSI-based broth microdilution method; format: functional; details: time 16-20 hrs; method in brief: as §1
Staphylococcus aureus [5] = experiment: Antibacterial activity against methicillin-resistant Staphylococcus aureus clinical isolate 8 assessed as reduction in bacterial growth incubated for 16 to 20 hrs by CLSI-based broth microdilution method; format: functional; details: time 16-20 hrs; method in brief: as §1
Klebsiella pneumoniae [6] = experiment: Antibacterial activity against carbapenem-resistant Klebsiella pneumoniae clinical isolate 1 assessed as reduction in bacterial growth incubated for 16 to 20 hrs by CLSI-based broth microdilution method; format: functional; details: time 16-20 hrs; method in brief: as §1
Klebsiella pneumoniae [7] = experiment: Antibacterial activity against carbapenem-resistant Klebsiella pneumoniae clinical isolate 2 assessed as reduction in bacterial growth incubated for 16 to 20 hrs by CLSI-based broth microdilution method; format: functional; details: time 16-20 hrs; method in brief: as §1
Staphylococcus aureus [8] = experiment: Antibacterial activity against methicillin-resistant Staphylococcus aureus clinical isolate 7 assessed as reduction in bacterial growth incubated for 16 to 20 hrs by CLSI-based broth microdilution method; format: functional; details: time 16-20 hrs; method in brief: as §1
Enterobacteriaceae [9] = experiment: Antibacterial activity against NDM1 producing carbapenem-resistant Enterobacteriaceae clinical isolate 5 assessed as reduction in bacterial growth incubated for 16 to 20 hrs by CLSI-based broth microdilution method; format: functional; details: time 16-20 hrs; method in brief: as §1
Staphylococcus aureus [10] = experiment: Antibacterial activity against methicillin-resistant Staphylococcus aureus clinical isolate 6 assessed as reduction in bacterial growth incubated for 16 to 20 hrs by CLSI-based broth microdilution method; format: functional; details: time 16-20 hrs; method in brief: as §1
Staphylococcus aureus [11] = experiment: Antibacterial activity against methicillin-resistant Staphylococcus aureus clinical isolate 9 assessed as reduction in bacterial growth incubated for 16 to 20 hrs by CLSI-based broth microdilution method; format: functional; details: time 16-20 hrs; method in brief: as §1
Klebsiella pneumoniae [12] = experiment: Antibacterial activity against carbapenem-resistant Klebsiella pneumoniae clinical isolate 6 assessed as reduction in bacterial growth incubated for 16 to 20 hrs by CLSI-based broth microdilution method; format: functional; details: time 16-20 hrs; method in brief: as §1
Escherichia coli = experiment: Antibacterial activity against Escherichia coli ATCC 25922 assessed as reduction in bacterial growth incubated 16 to 20 hrs by CLSI-based broth microdilution method; format: functional; details: time 16-20 hrs
Method in brief: (§2)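 Broth microdilution following CLSI, in cation-adjusted Mueller-Hinton broth. Inoculum from a 4-6 h culture (~10^8 CFU/mL), diluted to ~10^6 CFU/mL. Water stocks were serially diluted in MHB (256 to 0.5 µg/mL) and mixed 1:1 with the inoculum. Plates ran 16-20 h at 37 °C. MIC was read visually. Each concentration was tested in duplicate, and the experiment was repeated at least twice.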

Klebsiella pneumoniae [13] = experiment: Antibacterial activity against carbapenem-resistant Klebsiella pneumoniae clinical isolate 9 assessed as reduction in bacterial growth incubated for 16 to 20 hrs by CLSI-based broth microdilution method; format: functional; details: time 16-20 hrs; method in brief: as §1
Enterococcus faecalis = experiment: Antibacterial activity against Enterococcus faecalis ATCC 29212 assessed as reduction in bacterial growth incubated 16 to 20 hrs by CLSI-based broth microdilution method; format: functional; details: time 16-20 hrs; method in brief: as §2
Cell membrane [14] = experiment: Induction of inner membrane permeabilization in Escherichia coli ATCC 25922 at 20 ug/ml measured for 12 mins by propidium iodide staining based fluorescence microscopic analysis; details: dose 20.0 µg/ml
Method in brief: (§3)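 Mid-log bacteria were washed and resuspended at ~10^8 CFU/mL and preincubated with propidium iodide (10 µM stock) for 30 min (S. aureus) or 40 min (E. coli). Fluorescence (ex 535/em 617 nm) was read on a plate for an 8 min baseline, then every 2 min for 12 min after compound at 20 µg/mL final. Water served as control.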

Cell membrane [15] = experiment: Induction of inner membrane permeabilization in Staphylococcus aureus ATCC 29213 at 20 ug/ml measured for 12 mins by propidium iodide staining based fluorescence microscopic analysis; details: dose 20.0 µg/ml; method in brief: as §3
Enterobacteriaceae [16] = experiment: Antibacterial activity against NDM1 producing carbapenem-resistant Enterobacteriaceae clinical isolate 7 assessed as reduction in bacterial growth incubated for 16 to 20 hrs by CLSI-based broth microdilution method; format: functional; details: time 16-20 hrs; method in brief: as §1
Enterobacteriaceae [17] = experiment: Antibacterial activity against NDM1 producing carbapenem-resistant Enterobacteriaceae clinical isolate 9 assessed as reduction in bacterial growth incubated for 16 to 20 hrs by CLSI-based broth microdilution method; format: functional; details: time 16-20 hrs; method in brief: as §1
Klebsiella pneumoniae [18] = experiment: Antibacterial activity against carbapenem-resistant Klebsiella pneumoniae clinical isolate 8 assessed as reduction in bacterial growth incubated for 16 to 20 hrs by CLSI-based broth microdilution method; format: functional; details: time 16-20 hrs; method in brief: as §1
Staphylococcus aureus [19] = experiment: Antibacterial activity against methicillin-resistant Staphylococcus aureus clinical isolate 5 assessed as reduction in bacterial growth incubated for 16 to 20 hrs by CLSI-based broth microdilution method; format: functional; details: time 16-20 hrs; method in brief: as §1
Klebsiella pneumoniae [20] = experiment: Antibacterial activity against carbapenem-resistant Klebsiella pneumoniae clinical isolate 7 assessed as reduction in bacterial growth incubated for 16 to 20 hrs by CLSI-based broth microdilution method; format: functional; details: time 16-20 hrs; method in brief: as §1
Klebsiella pneumoniae [21] = experiment: Antibacterial activity against carbapenem-resistant Klebsiella pneumoniae clinical isolate 3 assessed as reduction in bacterial growth incubated for 16 to 20 hrs by CLSI-based broth microdilution method; format: functional; details: time 16-20 hrs; method in brief: as §1
Klebsiella pneumoniae [22] = experiment: Antibacterial activity against carbapenem-resistant Klebsiella pneumoniae clinical isolate 4 assessed as reduction in bacterial growth incubated for 16 to 20 hrs by CLSI-based broth microdilution method; format: functional; details: time 16-20 hrs; method in brief: as §1
Cell membrane [23] = experiment: Induction of cytoplasmic membrane depolarization in Staphylococcus aureus ATCC 29213 at 20 ug/ml measured for 12 mins by DiSC35 dye-based fluorescence assay; format: subcellular; details: dose 20.0 µg/ml
Method in brief: (§4)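 Mid-log bacteria were washed and resuspended at ~10^8 CFU/mL: S. aureus in PBS, E. coli in 5 mM HEPES/5 mM glucose/100 mM KCl (1:1:1). Cells were loaded with diSC35 (10 µM stock) for 30 min (S. aureus) or 40 min (E. coli, plus EDTA). Fluorescence (ex 622/em 670 nm) was read for an 8 min baseline, then every 2 min for 12 min after compound at 20 µg/mL final. Water served as control.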

Cell membrane [24] = experiment: Induction of cytoplasmic membrane depolarization in Escherichia coli ATCC 25922 at 20 ug/ml measured for 12 mins by DiSC35 dye-based fluorescence assay; format: subcellular; details: dose 20.0 µg/ml; method in brief: as §4
Staphylococcus aureus [25] = experiment: Antibacterial activity against methicillin-resistant Staphylococcus aureus clinical isolate 2 assessed as reduction in bacterial growth incubated for 16 to 20 hrs by CLSI-based broth microdilution method; format: functional; details: time 16-20 hrs; method in brief: as §1
Staphylococcus aureus [26] = experiment: Antibacterial activity against methicillin-resistant Staphylococcus aureus clinical isolate 4 assessed as reduction in bacterial growth incubated for 16 to 20 hrs by CLSI-based broth microdilution method; format: functional; details: time 16-20 hrs; method in brief: as §1
Klebsiella pneumoniae [27] = experiment: Antibacterial activity against carbapenem-resistant Klebsiella pneumoniae clinical isolate 5 assessed as reduction in bacterial growth incubated for 16 to 20 hrs by CLSI-based broth microdilution method; format: functional; details: time 16-20 hrs; method in brief: as §1

Row | Compound | MIC (Staphylococcus aureus [1]) | MIC (Staphylococcus aureus [2]) | MIC (Enterobacteriaceae [3]) | MIC (Klebsiella pneumoniae [4]) | MIC (Staphylococcus aureus [5]) | MIC (Klebsiella pneumoniae [6]) | MIC (Klebsiella pneumoniae [7]) | MIC (Staphylococcus aureus [8]) | MIC (Enterobacteriaceae [9]) | MIC (Staphylococcus aureus [10]) | MIC (Staphylococcus aureus [11]) | MIC (Klebsiella pneumoniae [12]) | MIC (Escherichia coli) | MIC (Klebsiella pneumoniae [13]) | MIC (Enterococcus faecalis) | Activity (Cell membrane [14]) | Activity (Cell membrane [15]) | MIC (Enterobacteriaceae [16]) | MIC (Enterobacteriaceae [17]) | MIC (Klebsiella pneumoniae [18]) | further results
1 | C[C@@H](O)[C@H]1C(=O)N2C(C(=O)O)=C(S[C@@H]3CN[C@H](C(=O)N(C)C)C3)[C@H](C)[C@H]12 [MEROPENEM] | 32 mg/L (≈ 83.4 µM) | 32 mg/L (≈ 83.4 µM) | > 64 mg/L | 64 mg/L (≈ 167 µM) | 64 mg/L (≈ 167 µM) | > 64 mg/L | > 64 mg/L | 64 mg/L (≈ 167 µM) | 8 mg/L (≈ 20.9 µM) | 32 mg/L (≈ 83.4 µM) | 64 mg/L (≈ 167 µM) | > 64 mg/L | < 0.125 mg/L | > 64 mg/L | 4 mg/L (≈ 10.4 µM) | inactive | inactive | 64 mg/L (≈ 167 µM) | > 64 mg/L | 32 mg/L (≈ 83.4 µM) | MIC (Staphylococcus aureus [19]): 64 mg/L (≈ 167 µM); MIC (Klebsiella pneumoniae [20]): > 64 mg/L; MIC (Klebsiella pneumoniae [21]): 2 mg/L (≈ 5.22 µM); MIC (Klebsiella pneumoniae [22]): 32 mg/L (≈ 83.4 µM); Activity (Cell membrane [23]): inactive; Activity (Cell membrane [24]): inactive; MIC (Staphylococcus aureus [25]): 64 mg/L (≈ 167 µM); MIC (Staphylococcus aureus [26]): 32 mg/L (≈ 83.4 µM); MIC (Klebsiella pneumoniae [27]): 32 mg/L (≈ 83.4 µM)
2 | CCCCCCCCCCCN(C[C@H]1CN(c2ccc(N3CCOCC3)c(F)c2)C(=O)O1)C(=O)[C@@H](N)CCCCN.Cl.Cl | 4 mg/L | 2 mg/L | 16 mg/L | 16 mg/L | 4 mg/L | 16 mg/L | 16 mg/L | 2 mg/L | 8 mg/L | 2 mg/L | 4 mg/L | 16 mg/L | 8 mg/L | 16 mg/L | 4 mg/L | Active | Active | 16 mg/L | 16 mg/L | 16 mg/L | MIC (Staphylococcus aureus [19]): 4 mg/L; MIC (Klebsiella pneumoniae [20]): 16 mg/L; MIC (Klebsiella pneumoniae [21]): 16 mg/L; MIC (Klebsiella pneumoniae [22]): 16 mg/L; Activity (Cell membrane [23]): Active; Activity (Cell membrane [24]): Active; MIC (Staphylococcus aureus [25]): 4 mg/L; MIC (Staphylococcus aureus [26]): 4 mg/L; MIC (Klebsiella pneumoniae [27]): 16 mg/L
